Measured values published in paper PMC4893919 (Molecular cancer therapeutics, 2016).
Several values for one entry are separate records, joined by “and”; a condition that tells them apart may be missing. Equal values may be shown once. Read-outs that look alike come from different tables or passages of the source.

How the values were obtained:
[1] = test system: MeWo (No NRAS or BRAF mutation); test: MTT cell viability assay, MeWo; type: cell-based; details: read-out: IC50, MeWo (No NRAS or BRAF mutation); 24 h treatment, human cell line
Summary of the method: (§1)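 Cells were seeded in 96-well plates overnight, then exposed to test compound for 24 h at concentrations up to 10 μM. Growth was read by MTT as OD570. Viability was expressed relative to vehicle (0.5% DMSO) set as 100%, and IC50 was derived from this.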

[2] = test system: A375-R cells (acquired vemurafenib resistance); test: MTT cell viability assay, A375-R; type: cell-based, human
A375 cells [3] = test: Cell cycle analysis, A375; type: cell-based, human; details: A375, 24 h
Summary of the method: (§2)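 Cells were synchronised in medium with 1% FBS for 12 h, then given fresh 10% FBS medium with vehicle or test compound for 24 h. Adherent and floating cells were pooled, fixed overnight in ice-cold 70% ethanol at 4°C, and stained with propidium iodide/RNase A for 30 min at room temperature in the dark. Cells were then analysed by flow cytometry.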

A375 (BRAF mutation) = test: MTT cell viability assay, A375; type: cell-based, human
A375 cells [4] = test: Colony formation assay, A375; type: cell-based, human; details: for inhibition of colony formation: 21 days
Summary of the method: (§3)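 A375 or A375-R cells were grown in 24-well plates with treatment for 21 days, with drug-containing medium renewed every three days. Colonies were stained with 0.1% crystal violet in PBS. Dye was extracted with 20% acetic acid and absorbance read at 595 nm. Values are colony formation relative to control, n = 4.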

A375-R cells [5] = test: Cell cycle analysis, A375-R; type: cell-based, human
Summary of the method: as §2

A2058 (BRAF mutation) = test: MTT cell viability assay, A2058; type: cell-based; details: read-out: IC50, A2058 (BRAF mutation); 24 h treatment, human cell line
Summary of the method: as §1

B16-F10 (NRAS mutation) = test: MTT cell viability assay, B16-F10; type: cell-based; details: read-out: IC50, B16-F10 (NRAS mutation); 24 h treatment, mouse cell line
Summary of the method: as §1

A375-R cells [6] = test: ROS measurement, A375-R; type: cell-based, human; details: 5 µM, 2 h
[7] = test system: A375-R xenografts (acquired vemurafenib resistance); test: A375-R xenograft tumor model; type: in vivo, NOD/SCID mice
Summary of the method: (§4)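 Female NOD/SCID mice, 6 weeks old, received 3×10^6 A375-R or A2058 cells subcutaneously in the flank. Treatment began at about 50 mm³ tumour volume, with 8 mice per randomised group. Doses were PLX4032 75 mg/kg/day and test compound 20 mg/kg every two days; combination arms alternated the two, each every two days. Tumour volume (a×b²×0.5) and body weight were recorded every three days. TGI used initial-to-final volume change versus vehicle.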

A375 xenografts = test: A375 xenograft tumor model; type: in vivo, NOD/SCID mice
Summary of the method: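 A375 cells (3×10^6) were injected subcutaneously into the flanks of 6-week-old female NOD/SCID mice. At about 50 mm³, mice were randomised, n = 8 per group. Dosing was PLX4032 20 mg/kg/day and test compound 20 mg/kg every two days. Combination arms alternated test compound (20 mg/kg every four days) with PLX4032 (20 mg/kg every two days). Volume (a×b²×0.5) was measured every three days. Tumours were dissected and weighed. TGI compared volume change with vehicle.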

A375 cells [8] = test: ROS measurement, A375; type: cell-based, human; details: A375, 5 µM, 2 h
A375 cells [9] = test: Apoptosis detection; type: cell-based, human; details: A375, 72 h
Summary of the method: (§5)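 Cells were seeded in 6-well plates and exposed to vehicle or test compound for 72 h. Apoptotic cells were scored by Annexin V-FITC plus propidium iodide double staining and flow cytometry.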

SK-MEL-2 (NRAS mutation) = test: MTT cell viability assay, SK-MEL-2; type: cell-based; details: read-out: IC50, SK-MEL-2 (NRAS mutation); 24 h treatment, human cell line
Summary of the method: as §1

[10] = test system: Melanocyte (Normal cells); test: MTT cell viability assay, normal melanocytes; type: cell-based; details: read-out: IC50, Melanocyte (Normal cells); 24 h treatment, human cells
Summary of the method: as §1

A375-R cells [11] = test: Colony formation assay, A375-R; type: cell-based, human; details: 21 days
Summary of the method: as §3

A375-R cells [12] = test: Apoptosis detection, A375-R; type: cell-based, human
Summary of the method: as §5

[13] = test system: A2058 xenografts (intrinsic vemurafenib resistance); test: A2058 xenograft tumor model; type: in vivo, NOD/SCID mice; details: 75 mg/kg/day, 24 doses in total
Summary of the method: as §4

metastatic melanoma = details: cited from earlier work
[14] = read-out: IC50, A375 (BRAF mutation), 24 h treatment, human cell line
[15] = 20 mg/kg/every two days, 12 doses in total
[16] = 20 mg/kg/day, 24 doses in total

SMILES	IC50 (A375 (BRAF mutation); [14])	IC50 (B16-F10 (NRAS mutation))	IC50 (SK-MEL-2 (NRAS mutation))	IC50 [1]	IC50 (A2058 (BRAF mutation))	IC50 [10]	further results
C=C(C)C(=O)O[C@H]1CC2=C[C@@H](C/C(C)=C/[C@H]3OC(=O)C(=C)[C@H]13)OC2=O [DET, deoxyelephantopin]	6 µM and 5.9 µM	6 ± 0.13 µM	> 10 µM	> 10 µM	> 10 µM	> 10 µM	inhibition of A375-R cell viability ([2]; 2 µM, 72 h): 65%; effect on cell-cycle distribution (A375 cells [3]): induced G2/M-phase arrest; inhibition of A375 cell viability (A375 (BRAF mutation); 2 µM, 72 h): 55%; inhibition of colony formation (A375 cells [4]; 1 µM): 38%; inhibition of colony formation (A375 cells [4]; 2.5 µM): 65%; inhibition of colony formation (A375 cells [4]; 5 µM): 91%; effect on cell-cycle distribution (A375-R cells [5]): G2/M-phase cell-cycle arrest; increase of ROS level (A375-R cells [6]): more than 2 fold; tumor growth inhibition (TGI) ([7]; A375-R, 20 mg/kg/every two days, 12 doses in total): 31.2%; reduction of tumor mass (A375 xenografts; [15]): 47.5%; tumor growth inhibition (TGI) (A375 xenografts; [15]): 71.0%; increase of ROS level (A375 cells [8]): more than 2 fold; apoptosis (A375 cells [9]): ≤ 67.8%; effect on colony formation of A375-R cells (A375-R cells [11]): inhibited colony formation
C=C1C(=O)OC2CC3=C[C@@H](C/C(C)=C/C(OC(C)=O)[C@H]12)OC3=O (stereo partly shown) [DETD-17]	> 10 µM	> 10 µM	> 10 µM	> 10 µM	> 10 µM	> 10 µM	–
C=C1C(=O)OC2CC3=C[C@@H](C/C(C)=C/C(OC(=O)Cc4ccccc4)[C@H]12)OC3=O (stereo partly shown) [DETD-43]	3.6 ± 0.25 µM	7.4 ± 0.48 µM	8.2 ± 0.27 µM	> 10 µM	8.7 ± 0.33 µM	> 10 µM	–
CC(=O)N[C@@H](CS)C(=O)O [NAC, N-acetyl-L-cysteine, reference compound]	–	–	–	–	–	–	effect on A375-R cell viability ([2]; 5 mM alone): did not affect; effect on A375 cell viability (A375 (BRAF mutation); 5 mM alone): did not affect
CCCS(=O)(=O)Nc1ccc(F)c(C(=O)c2c[nH]c3ncc(-c4ccc(Cl)cc4)cc23)c1F [PLX4032, vemurafenib, reference compound]	–	–	–	–	–	–	IC50 ([2]; Homo sapiens, 72 h, read-out: IC50 on A375-R cells): 7.34 µM; fold less sensitive, A375-R compared to parental cell line ([2]; IC50 A375-R vs A375): 100 fold; effect on cell-cycle distribution (A375 cells [3]): G1-phase cell-cycle arrest; IC50 (A375 (BRAF mutation); Homo sapiens, A-375, 72 h, read-out: IC50 on A375 cells): 0.07 µM; inhibition at 0.1 µM (A375 cells [4]; Homo sapiens, A-375, 504 h, read-out: inhibition of colony formation): 55%; effect on cell-cycle distribution (A375-R cells [5]): no effect; apoptosis (A375-R cells [12]): no effect; anti-tumor activity [13]: no anti-tumor activity; anti-tumor activity ([7]; A375-R xenograft, 75 mg/kg/day, 24 doses in total): no anti-tumor activity; reduction of tumor mass (A375 xenografts; [16]): 71.9%; tumor growth inhibition (TGI) (A375 xenografts; [16]): 87.4%; apoptosis (A375 cells [9]): 10.4%; average time to relapse after therapy (metastatic melanoma; melanoma patients): ≤ 7 months; effect on colony formation of A375-R cells (A375-R cells [11]): no inhibitory effect
CN(C)/N=N/c1[nH]cnc1C(N)=O [dacarbazine]	–	–	–	–	–	–	complete response (metastatic melanoma; metastatic melanoma): less than 5%

Now from value to molecule, other results behind:

IC50 (A375 (BRAF mutation); [14])	IC50 (B16-F10 (NRAS mutation))	IC50 (SK-MEL-2 (NRAS mutation))	SMILES	IC50 [1]	IC50 (A2058 (BRAF mutation))	IC50 [10]	further results
> 10 µM	> 10 µM	> 10 µM	C=C1C(=O)OC2CC3=C[C@@H](C/C(C)=C/C(O)[C@H]12)OC3=O (stereo partly shown) [DETD-3]	> 10 µM	> 10 µM	> 10 µM	–
4.1 ± 0.15 µM	4.7 ± 0.03 µM	7.8 ± 0.14 µM	C=C1C(=O)OC2CC3=C[C@@H](C/C(C)=C/C(OC(=O)/C(C)=C/CC)[C@H]12)OC3=O (stereo partly shown) [DETD-5]	> 10 µM	5.8 ± 0.08 µM	> 10 µM	–
> 10 µM	7.1 ± 0.09 µM	> 10 µM	C=C1C(=O)OC2CC3=C[C@@H](C/C(C)=C/C(OC(=O)C(C)CC)[C@H]12)OC3=O (stereo partly shown) [DETD-13]	> 10 µM	> 10 µM	> 10 µM	–
> 10 µM	7.8 ± 0.28 µM	> 10 µM	C=C(CC)C(=O)OC1/C=C(\C)C[C@@H]2C=C(CC3OC(=O)C(=C)[C@@H]13)C(=O)O2 (stereo partly shown) [DETD-19]	> 10 µM	> 10 µM	> 10 µM	–
> 10 µM	> 10 µM	> 10 µM	C=C1C(=O)OC2CC3=C[C@@H](C/C(C)=C/C(OC(=O)/C=C/C)[C@H]12)OC3=O (stereo partly shown) [DETD-24]	> 10 µM	> 10 µM	> 10 µM	–
4.3 ± 0.62 µM	2.9 ± 0.78 µM	> 10 µM	C=C1C(=O)OC2CC3=C[C@@H](C/C(C)=C/C(OC(=O)c4ccccc4)[C@H]12)OC3=O (stereo partly shown) [DETD-31]	> 10 µM	> 10 µM	> 10 µM	–
2.9 ± 0.26 µM	2.2 ± 0.29 µM	5.9 ± 0.2 µM	C=C1C(=O)OC2CC3=C[C@@H](C/C(C)=C/C(OC(=O)c4ccc(C)cc4)[C@H]12)OC3=O (stereo partly shown) [DETD-33]	6.7 ± 0.22 µM	4.2 ± 0.09 µM	> 10 µM	–
